Measurements taken from ChEMBL document CHEMBL1142104, “Anti-HCV bioactivity of pseudoguaianolides from Parthenium hispitum” (J Nat Prod, 2007).

Assays:
[1] = system: Hepatitis C virus; experiment: Antiviral activity against HCV in Huh7 cells at 2 uM by subgenomic replicon assay; type: functional, Hepacivirus hominis; conditions: Huh-7
Summary of the method: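 Huh-7 replicon cells (luciferase reporter), grown to 85% confluency with >95% viability, seeded at 11 000 cells/well; compound added and incubated 48 h at 37 °C. Plates cooled 30 min to room temperature, luciferase reagent added, luminescence read after 3 min. Inhibition calculated with no-cell wells as low signal and compound-free cells as high signal; duplicate testing.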

[2] = Cytotoxicity against Huh7 replicon cells; type: cell-based; conditions: human, huh-7

SMILES | inhibition at 2 µM [1] | Activity [2]
C=C1C(=O)O[C@@H]2[C@H]1CCC(COC(=O)C(C)CC)[C@]1(O)CCC(=O)[C@@]21C (some centres undefined) | 25% | Not Active
C=C1C(=O)O[C@@H]2[C@H]1CC[C@H](COC(=O)/C(C)=C\C)[C@]1(O)CCC(=O)[C@@]21C [HISPITOLIDE E] | 65% | Not Active
C=C1C(=O)O[C@@H]2[C@H]1CC[C@H](COC(=O)/C(C)=C/C)[C@]1(O)CCC(=O)[C@@]21C [HISPITOLIDE C] | 98% | Not Active
C=C1C(=O)O[C@@H]2[C@H]1CC[C@H](COC(=O)C=C(C)C)[C@]1(O)CCC(=O)[C@@]21C [HISPITOLIDE D] | 98% | Not Active
C=C1C(=O)O[C@@H]2[C@H]1CC[C@H](COC(=O)CC)[C@]1(O)CCC(=O)[C@@]21C [HISPITOLIDE A] | 55% | Not Active
C=C1C(=O)O[C@@H]2[C@H]1CC[C@H](COC(=O)CCC)[C@]1(O)CCC(=O)[C@@]21C [HISPITOLIDE B] | 90% | Not Active
C=C1C(=O)O[C@@H]2[C@H]1CCC(COC(=O)CC(C)C)[C@]1(O)CCC(=O)[C@@]21C (some centres undefined) | 63% | Not Active
